Screening data deposited in PubChem BioAssay by The Scripps Research Institute Molecular Screening Center.
Sampled rows, rich in hits. Any-hit rate of the full collection: about 2.1%.
M5 ag – CHRM5 agonism in calcium assay; P08912; 360,000 tested, 0.19% active; CHO-K1 hM5 cells, Fluo-8 calcium fluorescence; 0% DMSO wells, 100% maximal acetylcholine response; activation, % at 3 µM;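 active = activation above the run's mean over test compounds plus 3 SD, cut at about 23% in these data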;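 note: signal is peak over basal fluorescence ratio across the kinetic read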
M5 PAM – CHRM5 positive allosteric modulation; P08912; 360,000 tested, 0.3% active; AID 624038; activation, % at 3 µM; CHO-K1 hM5, Fluo-8 calcium, ACh EC20 PAM; 0% = ACh EC20, 100% = ACh EC100;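 active = activation above the run cutoff, the mean activation of all test compounds plus 3 SD, cut at about 18% in these data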
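Probe or stimulus: acetylcholine, EC20 level; Assay system: human M5 receptor in CHO-K1 cells; Schedule: compound preincubation 140 s before EC20 acetylcholine addition; Technique: intracellular calcium via Fluo-8 fluorescence; Dosing: single-point, 3 µM nominal; Read-out basis: percent activation from peak-over-basal fluorescence ratio, scaled EC20-to-EC100 acetylcholine; Repeats: one well per compound, no replicates.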
M1 PAM – positive allosteric modulators of human M1 muscarinic receptor; activation, % at 3 µM; 360,000 tested, 0.088% active; CHO-K1 hM1, Fluo-8 calcium fluorescence, ACh EC20; 0% = ACh EC20, 100% = maximal ACh; AID 588819; in the data active = activation above about 19%, passing the limit was not always enough
Target sequence (P11229 whole entry, looked up): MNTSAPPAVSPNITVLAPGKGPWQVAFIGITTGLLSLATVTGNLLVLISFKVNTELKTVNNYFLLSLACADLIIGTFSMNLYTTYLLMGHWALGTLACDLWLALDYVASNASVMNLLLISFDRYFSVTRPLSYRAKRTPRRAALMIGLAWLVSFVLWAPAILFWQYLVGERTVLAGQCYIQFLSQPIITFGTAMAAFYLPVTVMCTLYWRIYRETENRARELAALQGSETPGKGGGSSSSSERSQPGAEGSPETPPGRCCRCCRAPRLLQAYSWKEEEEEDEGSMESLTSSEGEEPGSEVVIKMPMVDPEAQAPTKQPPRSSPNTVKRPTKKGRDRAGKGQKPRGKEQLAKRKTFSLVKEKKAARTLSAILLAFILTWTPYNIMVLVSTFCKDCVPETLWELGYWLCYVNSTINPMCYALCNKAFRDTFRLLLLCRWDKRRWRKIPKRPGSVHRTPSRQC
CHRM5 antagonist – CHRM5 antagonism in calcium assay. CHO-hM5 cells, Fluo-8 calcium fluorescence, ACh EC80. P08912. 360,000 tested, 0.59% active. inhibition, % at 3 µM;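 active = inhibition above a per-plate cutoff, the mean of that plate's test compounds plus 3 SD, cut at about 27% in these data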;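 note: 0% = acetylcholine EC80 with DMSO and 100% = DMSO without agonist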
M1 antag – blocks human M1 muscarinic receptor | P11229 | CHO-K1 hM1, Fluo-8 calcium fluorescence, ACh EC80 antagonist | inhibition, % at 3 µM | 360,000 tested, 1.3% active;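 active = percent inhibition above its own plate's cutoff, namely the mean of that plate's compound wells plus 3 SD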;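 note: peak over basal fluorescence ratio during 140 s after agonist addition; 0% = ACh EC80 plus DMSO and 100% = DMSO alone without agonist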
CHRM1 agonist – human M1 muscarinic receptor agonism. P11229. activation, % at 3 µM. CHO-K1 hM1, Fluo-8 calcium fluorescence, agonist mode; 0% DMSO, 100% acetylcholine EC100. 360,000 tested, 0.33% active;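 active = activation above the run's mean compound activation plus 3 SD, cut at about 16% in these data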;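 note: peak over basal fluorescence ratio within a 140 s kinetic read after compound addition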
Active calls of the source: *; . = no result given.

SMILES | M5 ag | M5 PAM | M1 PAM | CHRM5 antagonist | M1 antag | CHRM1 agonist
CC[n+]1c(/C=C/N(C)c2ccccc2)n(-c2ccccc2)c2ccc(-c3nc4ccccc4s3)cc21 | -21 | -26 | -30 | 6 | 98* | -6
C1=C(CCNc2ncnc3nc[nH]c23)CCCC1 | 8 | -15 | -19 | 16 | 28* | 2
CSc1ncc(CN2CCN(C3CCCC3)C(CCO)C2)cn1 (configuration not stated) | -10 | 1 | -18 | 3 | 34* | -6
CC(C)=C(C#N)c1nc2ccccc2s1 | 18 | -6 | 2 | 27* | -6 | -5
COc1ccc(C(C(=O)NCc2ccccc2)N(Cc2ccco2)C(=O)c2snc(C(N)=O)c2N)cc1 (configuration not stated) | 2 | -9 | -16 | 21 | 33* | 1
Cc1ccc(S(=O)(=O)n2c(N)nc3cc(C)c(C)cc32)cc1 | -2 | 2 | -20 | -18 | 20* | -11
CC(C)(C)Cc1c(-c2cccc(Br)c2)nc2ccc(Cl)cn12 | -7 | 2 | -5 | 4 | -26 | -5
CCc1ccccc1NC(=O)c1ccc(CN2CCC(Cc3ccccc3)CC2)cc1 | -4 | -26 | -20 | 14 | 38* | -4
CCOC(=O)C1(Cc2cccc(OC)c2)CCN(C/C=C/c2ccccc2)CC1 | -9 | -13 | -8 | 16 | 10 | -5
S=C1N(c2ccccc2)C(c2ccc(Br)cc2)N2CCCN12 (configuration not stated) | -19 | -37 | -28 | 38* | 100* | -7
CCOC(=O)c1ccc(NC(=S)N2CCSC2c2ccc(Cl)cc2)cc1 (configuration not stated) | 35* | 8 | 2 | 15 | 45* | 34*
CCc1nc2ccc(C(=O)N(C)CCCN(C)C)cn2c1N(C)C(=O)C1CCCCC1 | 1 | 4 | -1 | 7 | -3 | -5
S=c1c2c(nc3nc[nH]n13)CCC2 | 9 | 18* | -2 | -10 | 2 | -1
COC(=O)C1(C(=O)OC)C[C@H](/C=C/c2ccccc2)N(Cc2ccccc2OC)[C@@H]1c1cccs1 | 1 | -7 | . | -13 | . | .
COc1cccc(C(C(=O)NC2CCCC2)N(Cc2ccc(C)cc2)C(=O)c2ccco2)c1OC (configuration not stated) | -4 | 28* | 3 | -4 | 1 | -2
CCc1ccc(Nc2cc(=O)n(C3CCCCC3)c(=O)[nH]2)cc1 | 23 | -11 | -3 | -1 | 12 | 20*
CC1CCN(c2nc3ccccc3n2CC(=O)c2ccccc2)CC1 | -8 | -17 | -23 | 6 | 67* | -5
CC12CCC3C(=CCc4cc(O)ccc43)C1CC(=NO)C2O (configuration not stated) | 24* | -1 | 2 | 11 | -6 | 1
CCN(CC)c1nc2c(c(=O)n(C)c(=O)n2C)n1CCCc1ccccc1 | 2 | -1 | 4 | 9 | -15 | 4
OCC1(CCOc2ccccc2)CCN(CC2=Cc3cc(Cl)ccc3OC2)CC1 | -9 | -25 | -13 | 23 | 39* | 3
O=C(COC(=O)c1cc2ccccc2cc1O)NCc1ccccc1 | 7 | 18* | -3 | -8 | -9 | 1
CCCCn1c(-c2nn(C)cc2Cl)n[nH]c1=S | -5 | -4 | 7 | 0 | -6 | -4
C[C@@H](NC(=O)Cn1cnc2c(NCc3ccccc3)ncnc21)c1cccc2ccccc12 | 16 | 6 | 9 | -1 | -10 | 48*
Cc1cc(C)cc(NC(=O)C2CCN(S(=O)(=O)c3ccc4c(c3)NC(=O)C(C)S4)CC2)c1 (configuration not stated) | -3 | -14 | -14 | 11 | 42 | -1
O=C(NC(=S)Nc1ccccc1N1CCCCC1)c1ccccc1 | 8 | 19* | 7 | -9 | 3 | -2
SMILES | M5 ag | M5 PAM | M1 PAM | CHRM5 antagonist | M1 antag | CHRM1 agonist
Nc1c(C(=O)C2CC2)sc2nc(-c3cccs3)cc(C(F)(F)F)c12 | 1 | 6 | -9 | 19 | 37 | 19*
CCN1CCN(c2ncc(C(=O)Nc3cc(Cl)ccc3OC)c3ccccc23)CC1 | -10 | 3 | -23 | 0 | 58* | -5
NS(=O)(=O)c1ccc(CCNC(=O)NC2(C(F)(F)F)Oc3ccccc3O2)cc1 | -13 | 31* | -3 | -12 | 13 | -4
Cn1cc(/C=C/C(=O)N2CCCC(C(=O)c3cccc4ccccc34)C2)cn1 (configuration not stated) | -2 | 0 | 0 | 6 | -2 | -2
Cc1ccc(Nc2nc3ccccc3nc2Nc2c(C)n(C)n(-c3ccccc3)c2=O)cc1 | 3 | 23* | 9 | -11 | -6 | -4
O=C(NCC1CCCO1)/C(=C\c1ccc(Cl)cc1)NC(=O)c1ccccc1 (configuration not stated) | 0 | 5 | 1 | -1 | 2 | -4
CN1CCCN(C(=O)CSc2ccccc2)CC1 | -8 | -2 | 0 | 4 | 3 | -9
c1ccc(-c2c[n+]3c(n2-c2ccccc2)SCC3)cc1 | -8 | 10 | 0 | -7 | -4 | -9
CCOc1ccc(C2C(C#N)=C(N)SC(N)=C2C#N)cc1OCC | 5 | -3 | 3 | 4 | 0 | 2
COC(=O)C1=NN(c2ccc(C)cc2)C2(S1)SC(C(C)=O)=C(C)N2c1ccccc1 (configuration not stated) | -1 | 21* | -1 | 0 | -3 | -5
Cc1cc(Cl)ccc1OCC(=O)OCC(=O)Nc1cccnc1Cl | -3 | 10 | 8 | 0 | -12 | -3
CCOC(CNC(=O)c1ccc2c(c1)ncn2-c1cccc(F)c1)OCC | -1 | -11 | -3 | 28* | 0 | -4
CC1CC(C)CN(C(=O)COC(=O)c2cc(S(=O)(=O)N3CCOCC3)ccc2F)C1 (configuration not stated) | 0 | 5 | -18 | -2 | 57* | -2
CC(OC(=O)c1ccccc1C(=O)N(C)Cc1ccccc1)C(=O)NC1(C#N)CCCCC1 (configuration not stated) | 0 | -6 | 0 | 5 | -9 | -2
O=C(COC(=O)CNC(=O)c1ccc(Br)o1)Nc1ccc2c(c1)OCCO2 | 4 | 0 | 3 | 0 | -1 | 4
CC(=O)NS(=O)(=O)c1ccc(NC(=O)C2c3ccccc3Oc3ccccc32)cc1 | -9 | 22* | 17 | -10 | -12 | -8
